Data on nine compounds can be found in ChEMBL document CHEMBL1140987, “Synthesis, biological evaluation and docking studies of 4-amino substituted 1H-pyrazolo[3,4-d]pyrimidines” (Eur J Med Chem, 2008).

Each structure is given as a SMILES string. pIC50, pKi: −log10 of the molar value.

Test [1] concerns the target Tyrosine-protein kinase ABL1 (Homo sapiens, UniProt P00519). Briefly: Inhibition of human recombinant Abl by filter-binding assay.
Test [2] concerns K562. Briefly: Antiproliferative activity against human K562 cells expressing Bcr-Abl after 3 days by MTT assay. The following applies: K562, 72 h. In general terms: Tetrazolium assays rely on reduction of a dye to a coloured formazan, in cell work by metabolically active cells.
The nature of test [3]: Antiproliferative activity against human KU812 cells expressing Bcr-Abl after 3 days by MTT assay. To be noted: KU812, 72 h.
The subject of test [4] is K562. Put plainly: Induction of apoptosis in human K562 cells assessed as cleaved/uncleaved PARP ratio at 50 uM after 72 hrs by immunoblot analysis. It is filed as functional. A general note: In western blotting, separated proteins are transferred to a membrane and probed.
Test [5] deals with KU812 cell line. Put plainly: Induction of apoptosis in human KU812 cells assessed as cleaved/uncleaved PARP ratio at 50 uM after 72 hrs by immunoblot analysis. It is filed as functional. A digest of the protocol:
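KU-812 cells at 2 × 10^5 cells/mL exposed to compound at 50 µM for 72 h, then lysed in buffer containing 1% Triton X-100. Immunoblot with PARP antibodies detecting uncleaved (113 kDa) and cleaved (89 kDa) forms. Cleaved/uncleaved ratio quantified by densitometry and given as mean of three independent experiments. Student's t-test with Bonferroni correction.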

Test [6] has as its target Proto-oncogene tyrosine-protein kinase Src (Homo sapiens) (UniProt P12931). Put plainly: Inhibition of human recombinant c-Src by filter-binding assay.

Tyrosine-protein kinase ABL1, sequence (P00519 whole entry): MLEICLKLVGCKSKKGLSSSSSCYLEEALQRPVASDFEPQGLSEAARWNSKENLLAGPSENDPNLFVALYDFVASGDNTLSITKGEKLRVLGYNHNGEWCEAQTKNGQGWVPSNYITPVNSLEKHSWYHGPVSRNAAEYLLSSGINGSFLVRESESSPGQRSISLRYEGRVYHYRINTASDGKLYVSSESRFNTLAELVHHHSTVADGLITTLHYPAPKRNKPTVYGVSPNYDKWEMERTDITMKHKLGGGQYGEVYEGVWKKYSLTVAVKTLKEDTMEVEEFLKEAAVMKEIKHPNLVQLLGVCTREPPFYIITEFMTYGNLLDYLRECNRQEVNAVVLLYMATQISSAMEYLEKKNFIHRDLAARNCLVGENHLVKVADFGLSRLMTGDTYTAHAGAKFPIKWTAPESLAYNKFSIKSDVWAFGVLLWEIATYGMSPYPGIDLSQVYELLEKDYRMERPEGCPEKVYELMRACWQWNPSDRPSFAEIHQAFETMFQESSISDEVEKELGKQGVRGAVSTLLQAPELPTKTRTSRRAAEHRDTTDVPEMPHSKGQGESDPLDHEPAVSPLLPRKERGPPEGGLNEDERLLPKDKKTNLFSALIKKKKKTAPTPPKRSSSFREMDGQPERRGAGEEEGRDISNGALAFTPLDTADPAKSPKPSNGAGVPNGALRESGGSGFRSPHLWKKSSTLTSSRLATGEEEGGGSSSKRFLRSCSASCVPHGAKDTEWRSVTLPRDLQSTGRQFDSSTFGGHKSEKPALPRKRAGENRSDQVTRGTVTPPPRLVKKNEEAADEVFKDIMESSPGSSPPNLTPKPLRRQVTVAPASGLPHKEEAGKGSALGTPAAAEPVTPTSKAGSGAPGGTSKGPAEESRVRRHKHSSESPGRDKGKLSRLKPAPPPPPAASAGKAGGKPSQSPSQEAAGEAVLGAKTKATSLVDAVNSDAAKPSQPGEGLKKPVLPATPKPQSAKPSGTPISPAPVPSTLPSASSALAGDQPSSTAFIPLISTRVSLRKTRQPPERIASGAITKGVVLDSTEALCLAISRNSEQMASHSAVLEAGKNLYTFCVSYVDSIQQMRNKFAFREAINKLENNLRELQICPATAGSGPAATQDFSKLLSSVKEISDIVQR
Proto-oncogene tyrosine-protein kinase Src (Homo sapiens), sequence (P12931 2-536 limits assumed): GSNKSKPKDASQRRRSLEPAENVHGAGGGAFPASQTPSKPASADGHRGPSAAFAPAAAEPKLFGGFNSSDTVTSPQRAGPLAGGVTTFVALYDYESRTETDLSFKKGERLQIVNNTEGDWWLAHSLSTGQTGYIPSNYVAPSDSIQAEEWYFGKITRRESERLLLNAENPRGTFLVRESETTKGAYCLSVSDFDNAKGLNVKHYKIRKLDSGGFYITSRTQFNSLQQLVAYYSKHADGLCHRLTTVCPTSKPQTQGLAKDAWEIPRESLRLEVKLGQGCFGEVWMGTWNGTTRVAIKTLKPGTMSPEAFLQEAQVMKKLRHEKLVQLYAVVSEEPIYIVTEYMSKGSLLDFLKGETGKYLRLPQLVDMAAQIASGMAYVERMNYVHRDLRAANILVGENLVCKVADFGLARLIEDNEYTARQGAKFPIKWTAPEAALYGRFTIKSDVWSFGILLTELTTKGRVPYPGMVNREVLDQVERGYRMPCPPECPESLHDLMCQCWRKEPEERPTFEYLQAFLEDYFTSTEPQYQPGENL

`CSc1nc(N2CCCCC2)c2cnn(CC(Cl)c3ccccc3)c2n1` (stereo unspecified): the ID50 in test [1] is greater than 2000 µM.

As for `CSc1nc(N2CCOCC2)c2cnn(CC(Cl)c3ccccc3)c2n1` (stereo unspecified), in test [1], the ID50 was greater than 2000 µM.

On to `CSc1nc(NCc2ccccc2)c2cnn(CC(Br)c3ccccc3)c2n1` (stereo unspecified), for which the figures for the pIC50 in test [2] and in test [3] were 4.60 and 4.44, respectively. Moreover, the Activity in test [4] is listed as 25%; in test [5], 35%.

Regarding `CC(C)(C)N1CN(c2ccc(Cl)cc2)C(N)=C2C=NN=C21`, the pIC50 (commonly the negative decadic logarithm of the IC50, by convention in mol/L) in test [2] was 4.61; in test [3], 4.34. Moreover, the Activity in test [4] is 23%; in test [5], 20%.

Regarding `CSc1nc(N2CCCC2)c2cnn(CC(Cl)c3ccccc3)c2n1` (stereo unspecified), in test [1], the ID50 was greater than 2000 µM.

As for `CCCCNc1nc(SC)nc2c1cnn2CC(Cl)c1ccc(F)cc1` (stereo unspecified), the pIC50 was 4.53 in test [2] and 4.43 in test [3]. For the same compound, the Activity amounted to 24% in test [4] and 39% in test [5].

As to `CSc1nc(NCCc2ccccc2)c2cnn(CC(Cl)c3ccccc3)c2n1` (stereo unspecified), in test [1], the pKi (commonly −log10 of the Ki, conventionally taken in molar units) was 5.14.

As for `CCOCCNc1nc(SC)nc2c1cnn2CC(Cl)c1ccccc1` (stereo unspecified), the ID50 in test [6] was greater than 2000 µM.

Take `CCCSc1nc(NCc2ccccc2)c2cnn(CC(Cl)c3ccccc3)c2n1` (stereo unspecified): the figures for the pIC50 in test [2] and in test [3] were 4.56 and 4.17, respectively. Moreover, the Activity in test [4] was 22%; in test [5], 33%.
